Series [1] concerns Hepatitis C virus. Briefly: Inhibition of Hepatitis C virus 1b J4 recombinant NS5B Cdelta 21 RNA dependent RNA polymerase overexpressed in Escherichia coli BL21 (DE3). Set-up: species or system Hepatitis C virus subtype 1b.
Series [2] deals with Hepatitis C virus. Briefly: Antiviral activity against Hepatitis C virus 1b infected in human HuH7 cells assessed as inhibition of viral replication after 3 days by luciferase reporter assay. It counts as functional, organism-based, Hepacivirus hominis, genotype 1b, Huh-7. In a few lines: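 HCV 1b subgenomic luciferase reporter replicon (clone ET) cells, 2,500 per well, were exposed to a nine-point 1/4 dilution series for 3 days. Replication was read as luciferase activity. Values are means ± SD from 2 to 23 independent experiments run in quadruplicate.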

Series [3] in a line: (§1) Cytotoxicity against LTR-Luc transfected human MT4 cells […] after 3 days by ATPLite assay. It counts as cell-based.
A short description of series [4]: Cytotoxicity against CMV-Luc transfected human HuH7 cells after 5 days. It counts as cell-based, Huh-7. As to conditions: for CC50 at 120 h: CMV-Luc transfected HuH7 cells.
The target in series [5] is T1, DNA polymerase alpha catalytic subunit (Homo sapiens, UniProt P09884).
T1 sequence (P09884 whole entry): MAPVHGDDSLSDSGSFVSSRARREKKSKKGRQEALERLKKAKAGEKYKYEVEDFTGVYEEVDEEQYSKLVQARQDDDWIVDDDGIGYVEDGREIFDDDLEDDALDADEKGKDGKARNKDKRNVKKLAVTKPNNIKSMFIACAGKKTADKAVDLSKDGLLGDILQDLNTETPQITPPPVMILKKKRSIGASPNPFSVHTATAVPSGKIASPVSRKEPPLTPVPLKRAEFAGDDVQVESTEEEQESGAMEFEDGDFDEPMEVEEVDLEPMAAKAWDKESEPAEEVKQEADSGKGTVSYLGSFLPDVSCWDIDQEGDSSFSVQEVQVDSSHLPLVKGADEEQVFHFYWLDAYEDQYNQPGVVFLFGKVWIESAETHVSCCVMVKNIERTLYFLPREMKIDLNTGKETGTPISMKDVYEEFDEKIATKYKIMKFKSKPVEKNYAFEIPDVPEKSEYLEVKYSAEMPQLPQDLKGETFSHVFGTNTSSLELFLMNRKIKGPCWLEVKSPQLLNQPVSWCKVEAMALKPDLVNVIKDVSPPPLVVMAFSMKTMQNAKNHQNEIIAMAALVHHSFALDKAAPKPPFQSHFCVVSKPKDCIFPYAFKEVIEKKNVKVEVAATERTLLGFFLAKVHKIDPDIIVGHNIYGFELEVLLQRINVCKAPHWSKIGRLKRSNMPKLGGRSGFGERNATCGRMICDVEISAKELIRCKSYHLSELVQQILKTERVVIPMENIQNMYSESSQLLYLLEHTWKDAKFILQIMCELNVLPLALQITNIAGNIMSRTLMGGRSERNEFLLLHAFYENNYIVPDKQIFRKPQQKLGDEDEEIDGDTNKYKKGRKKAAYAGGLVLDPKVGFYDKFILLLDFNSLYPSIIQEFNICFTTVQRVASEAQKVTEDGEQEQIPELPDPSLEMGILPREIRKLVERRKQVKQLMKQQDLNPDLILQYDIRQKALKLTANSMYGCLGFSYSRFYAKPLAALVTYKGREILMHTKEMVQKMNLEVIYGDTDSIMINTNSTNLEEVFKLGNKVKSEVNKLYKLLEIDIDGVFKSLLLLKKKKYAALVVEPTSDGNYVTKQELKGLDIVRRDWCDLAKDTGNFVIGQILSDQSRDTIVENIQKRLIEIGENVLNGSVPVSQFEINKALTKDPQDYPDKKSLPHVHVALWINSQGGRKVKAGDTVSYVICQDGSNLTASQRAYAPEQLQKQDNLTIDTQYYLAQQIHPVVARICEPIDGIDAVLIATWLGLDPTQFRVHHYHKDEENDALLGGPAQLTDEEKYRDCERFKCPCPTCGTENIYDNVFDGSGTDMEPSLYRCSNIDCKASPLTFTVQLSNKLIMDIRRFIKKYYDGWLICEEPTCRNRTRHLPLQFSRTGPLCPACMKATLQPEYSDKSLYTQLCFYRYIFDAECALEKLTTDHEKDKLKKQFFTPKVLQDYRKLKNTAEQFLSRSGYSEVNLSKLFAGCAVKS
Put plainly: Inhibition of human DNA polymerase alpha. In a few lines:
(§2)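 Each enzyme–compound pair was tested in duplicate over 0.8 to 100 μM, with 100 μM as the highest dose. Each run included a no-inhibitor control, a solvent dilution (0.016 to 2% DMSO) and the relevant reference inhibitor. Percent inhibition at 100 μM was recorded for polymerase γ.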

The target of a further series is DNA polymerase beta (Homo sapiens, UniProt P06746). Put plainly: Inhibition of human DNA polymerase beta. In a few lines: as §2
For series [6], the target named is T2, DNA polymerase subunit gamma-1 (Homo sapiens, UniProt P54098).
T2 sequence (P54098 whole entry): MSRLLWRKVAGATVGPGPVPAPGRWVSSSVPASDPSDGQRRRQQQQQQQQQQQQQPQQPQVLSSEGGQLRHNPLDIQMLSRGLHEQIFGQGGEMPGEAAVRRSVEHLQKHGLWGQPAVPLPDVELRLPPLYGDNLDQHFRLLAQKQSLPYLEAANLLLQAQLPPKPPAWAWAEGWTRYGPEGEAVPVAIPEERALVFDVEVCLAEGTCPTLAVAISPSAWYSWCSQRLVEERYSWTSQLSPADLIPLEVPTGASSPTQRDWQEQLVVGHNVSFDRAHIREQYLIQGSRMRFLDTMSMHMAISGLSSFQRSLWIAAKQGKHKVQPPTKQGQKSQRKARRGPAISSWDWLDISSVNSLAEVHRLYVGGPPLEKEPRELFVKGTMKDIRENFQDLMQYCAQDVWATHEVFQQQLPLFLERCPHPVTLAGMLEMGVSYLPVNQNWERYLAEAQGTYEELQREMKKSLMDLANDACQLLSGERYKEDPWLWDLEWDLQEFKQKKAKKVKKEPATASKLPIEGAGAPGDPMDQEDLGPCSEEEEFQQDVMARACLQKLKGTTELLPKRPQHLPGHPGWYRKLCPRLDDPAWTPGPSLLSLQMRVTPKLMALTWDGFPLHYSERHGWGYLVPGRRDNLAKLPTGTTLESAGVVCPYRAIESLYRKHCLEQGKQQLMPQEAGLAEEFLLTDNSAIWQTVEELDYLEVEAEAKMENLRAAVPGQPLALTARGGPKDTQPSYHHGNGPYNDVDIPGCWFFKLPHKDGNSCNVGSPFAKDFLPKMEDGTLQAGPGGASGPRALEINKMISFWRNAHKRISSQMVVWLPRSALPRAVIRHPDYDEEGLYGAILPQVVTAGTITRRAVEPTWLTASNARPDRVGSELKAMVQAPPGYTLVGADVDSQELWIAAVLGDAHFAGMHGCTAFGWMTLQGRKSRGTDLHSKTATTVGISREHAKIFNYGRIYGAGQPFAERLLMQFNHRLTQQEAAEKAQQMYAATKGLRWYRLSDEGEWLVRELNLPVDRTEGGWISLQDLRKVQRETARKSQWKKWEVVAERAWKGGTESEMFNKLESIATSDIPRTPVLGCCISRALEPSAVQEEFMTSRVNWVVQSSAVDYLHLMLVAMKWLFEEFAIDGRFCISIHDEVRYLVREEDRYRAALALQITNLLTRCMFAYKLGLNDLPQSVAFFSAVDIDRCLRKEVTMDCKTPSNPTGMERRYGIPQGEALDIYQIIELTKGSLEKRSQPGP
Put plainly: Inhibition of human DNA polymerase gamma. The essentials: as §2

For series [7], the target named is Human immunodeficiency virus type 1 reverse transcriptase (Human immunodeficiency virus 1, UniProt Q72547). Put plainly: Inhibition of Human immunodeficiency virus 1 reverse transcriptase expressed in Escherichia coli by scintillation proximity assay. In a few lines:
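N-terminal His6 HIV-1 RT was expressed in E. coli BL21(DE3), induced overnight at 37°C with 0.4 mM IPTG. The homodimer was purified by Ni-NTA and heparin chromatography. Activity was measured by scintillation proximity assay at 2.5 nM enzyme, with efavirenz as reference inhibitor.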

The nature of series [8]: Inhibition of Dengue virus RNA-dependent RNA polymerase. The essentials: as §2
Series [9] concerns the target T3, DNA polymerase subunit gamma-1 (Homo sapiens) (UniProt P54098).
T3 sequence (whole entry): T2 sequence (P54098 whole entry)
Put plainly: Inhibition of human DNA polymerase gamma at 100 uM. The essentials:
as §2

Series [10] deals with Hepatitis C virus. Briefly: Inhibition of Hepatitis C virus 1b J4 recombinant NS5B Cdelta 21 RNA dependent RNA polymerase mediated formation of first phosphodiester bond during the polymerization reaction at 10 uM after 60 mins. As to conditions: Hepatitis C virus subtype 1b. In a few lines:
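Buffer was 50 mM HEPES pH 7.5, 5 mM MgCl2, 5 mM MnCl2, 10 mM KCl, 1 mM DTT, at room temperature. In the time course, incubation was lengthened with inhibitor held at 10 μM. Products were phenol-extracted, ethanol-precipitated, denatured 3 min at 95°C, run on 8 M urea–20% polyacrylamide gels, and imaged.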

The test system of series [11] is MT4. Described as §1. The note with it: mt4, 72 h, 72 h. It counts as cell-based.
Series [12] deals with Hepatitis C virus. Put plainly: Inhibition of Hepatitis C virus 1b J4 recombinant NS5B Cdelta 21 RNA dependent RNA polymerase overexpressed in Escherichia coli BL21 (DE3) by RdRp primer-dependent transcription assay. On the set-up: species or system Hepatitis C virus subtype 1b.
For series [13], the system named is Hepatitis C virus. Briefly: Inhibition of Hepatitis C virus 1b J4 recombinant NS5B Cdelta 21 RNA dependent RNA polymerase overexpressed in Escherichia coli BL21 (DE3) assessed as [alpha-33P]UTP incorporation by RdRp primer-independent transcription assay. Set-up: species or system Hepatitis C virus subtype 1b. The essentials:
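De novo (primer-independent) RdRp assay: 190 nM NS5BΔ21 (1b J4) with 86 nM HCV 3′ UTR template RNA, 0.5 mM each ATP/GTP/CTP, 10 μM UTP plus [α-³³P]UTP, in 20 mM Tris-HCl pH 7.5, 1 mM DTT, 5 mM MgCl₂, 20 mM NaCl. Incubated 2 h at room temperature, stopped with EDTA/tRNA, TCA-precipitated on filters, and scintillation-counted. Quadruplicate.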

Series [14] relates to MT4. Briefly: Cytotoxicity against human MT4 cells after 3 days by ATPLite assay. It counts as cell-based. The note with it: mt4, 72 h, 72 h. In a few lines: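 MT4 cells, 5,000 per well, were incubated 3 days at 37°C with eight serial fourfold compound dilutions. Cytotoxicity was read as intracellular ATP by ATPlite 1step luminescence. Values are means ± SD from two to eight independent experiments in quadruplicate.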

A short description of series [15]: Cytotoxicity against human HuH7 cells after 5 days by resazurin assay. The format is cell-based, Huh-7. As to conditions: huh-7, 120 h, 120 h. The essentials: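 Subconfluent HCV 1b subgenomic replicon cells, 500 per well and grown without G418, were incubated for 5 days with eight serial fourfold compound dilutions. Viability was read by resazurin. Values are means ± SD from two to eight independent experiments in quadruplicate.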

The subject of another series is HepG2. Briefly: Cytotoxicity against human HepG2 cells after 72 hrs by resazurin assay. The format is cell-based. The note with it: hepg2, 72 h, 72 h. The essentials: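 Cells were tested against eight serial fourfold dilutions for 72 h, at 3,000 cells/well for HEK293T and 4,000 cells/well for HepG2. Viability was read by resazurin staining. Values are means ± SD from two to eight independent experiments in quadruplicate.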

[16] abbreviates: Hepatitis C virus, genotype 1b, Huh-7, 72 h.

The source made the active and inactive calls. The calls are words filed in the database; no cut-off is given here.

In the case of `COc1ccc(C2C3=C(CC(C)(C)CC3=O)Nc3ccccc3N2C(C)=O)cc1OCc1ccccc1` (configuration not stated), the IC50 is 7.9 µM with Hepatitis C virus [1]; above 100 µM in [5]; above 100 µM at DNA polymerase beta; above 100 µM in series [6]; above 32 µM in series [7]; above 100 µM in series [8]. For the same compound, in the series with Hepatitis C virus [2] (setting [16]), the EC50 was 12.3 µM. For the same compound, the CC50 at 72 h in series [3] amounted to 32 µM. Further, the half-maximal cytotoxic concentration (CC50) at 120 h in [4] is 32 µM.

For `CC(=O)N1c2ccccc2NC2=C(C(=O)CC(C)(C)C2)C1c1ccc(Cl)cc1Cl` (configuration not stated), the EC50 in the series on Hepatitis C virus [2] (setting [16]) is above 32 µM. The CC50 at 72 h in series [3] came out at 32 µM. The same compound displayed a CC50 at 120 h in series [4] of 32 µM. Besides, the IC50 in series [5] is above 100 µM; on DNA polymerase beta, above 100 µM; in [6], above 100 µM; in series [7], above 32 µM; in [8], above 100 µM. In addition, the inhibition in series [9] was found to be 30%.

`CC(=O)N1c2ccccc2NC2=C(C(=O)CC(C)(C)C2)C1c1ccc(OCc2ccccc2)c(Cl)c1` (single isomer, unassigned; 4a): in the series with Hepatitis C virus [10], the inhibition result is “Active”.

In the case of `CC(=O)N1c2cccc(O)c2NC2=C(C(=O)CC(C)(C)C2)C1c1ccc(OCc2ccccc2)cc1Cl` (single isomer, unassigned; 7b), the EC50 in the series on Hepatitis C virus [2] (huh-7) turned out to be 2.1 µM. Moreover, the CC50 in the series with MT4 [11] was 14.4 µM; in series [4] (huh-7, 120 h, 120 h), 10.1 µM; in the series with MT4 [14], 38.4 µM; in series [15] it was 23.8 µM; with HepG2, above 25 µM. Also, the IC50 was 12.5 µM with Hepatitis C virus [12] and 18.5 µM with Hepatitis C virus [13].

For the origin of these results see ChEMBL document CHEMBL1671641, “1,5-benzodiazepines, a novel class of hepatitis C virus polymerase nonnucleoside inhibitors” (Antimicrob Agents Chemother, 2008).
